Converted amounts (≈) assume the structure as drawn.
Tests used:
Settings in all cases: Homo sapiens
[1] = system: E6SM; assay: Minimum inhibitory concentration required to reduce virus induced cytopathicity in embryonic skin muscle (E6SM) cell culture of virus HSV-1( F) was measured; assay type: functional
[2] = system: E6SM; assay: Minimum inhibitory concentration required to reduce virus induced cytopathicity in embryonic skin muscle (E6SM) cell culture of virus VV was measured; assay type: functional
[3] = system: HEL; assay: minimum inhibitory concentration required to reduce virus induced plaque formation in HEL cell culture of virus VZS (YS) was measured.; assay type: functional
Outline: (§1)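 Plaque-reduction assay in human embryonic lung (HEL) cells in 96-well microtiter plates. VZV strains were Oka and YS, plus TK-deficient 07-1 and YS-R. CMV strains were AD169 and Davis. The value is the concentration reducing virus plaque formation by 50%.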

[4] = system: E6SM; assay: Minimum inhibitory concentration required to reduce virus induced cytopathicity in embryonic skin muscle (E6SM) cell culture of virus HSV-2 (G) was measured; assay type: functional
[5] = system: E6SM; assay: Minimum inhibitory concentration required to reduce virus induced cytopathicity in embryonic skin muscle (E6SM) cell culture of virus HSV-2 (196) was measured.; assay type: functional
[6] = system: HEL; assay: Minimum inhibitory concentration required to reduce virus induced plaque formation in HEL cell culture of virus CMV (AD169) was measured; assay type: functional; outline: as §1
[7] = system: E6SM; assay: Minimum inhibitory concentration required to reduce virus induced cytopathicity in embryonic skin muscle (E6SM) cell culture of virus HSV-1 (KOS) was measured; assay type: functional
[8] = system: E6SM; assay: minimum inhibitory concentration required to cause a microscopically detectable change in normal cell morphology; assay type: functional
Outline: (§2)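 Cytotoxicity was judged by microscopic inspection of uninfected cell monolayers in microtiter plates. The value is the minimum concentration causing a microscopically detectable change in normal cell morphology.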

[9] = system: E6SM; assay: Minimum inhibitory concentration required to reduce virus induced cytopathicity in embryonic skin muscle (E6SM) cell culture of virus TK- HSV-1 (B2006) was measured; assay type: functional
[10] = system: E6SM; assay: Minimum inhibitory concentration required to reduce virus induced cytopathicity in embryonic skin muscle (E6SM) cell culture of virus TK- HSV-1 (VMW1837) was measured; assay type: functional
[11] = system: HEL; assay: Minimum inhibitory concentration required to reduce virus induced plaque formation in HEL cell culture of virus CMV (Davis) was measured; assay type: functional; outline: as §1
[12] = system: E6SM; assay: Minimum inhibitory concentration required to reduce virus induced cytopathicity in embryonic skin muscle (E6SM) cell culture of virus HSV-1 (Mc Intyre) was measured; assay type: functional
[13] = system: E6SM; assay: (§3) Minimum inhibitory concentration required to reduce virus induced cytopathicity in embryonic skin muscle (E6SM) cell culture of virus VSV was measured; assay type: functional
[14] = system: HEL; assay: In vitro antiviral activity and cytotoxicity, and minimum inhibitory concentration required to reduce cell growth by 50% in HEL cell culture; assay type: functional
Outline: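 Cytotoxicity was measured as inhibition of growth of human embryonic lung (HEL) cells seeded in 96-well microtiter plates. The value is the concentration reducing cell growth by 50%.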

[15] = system: HEL; assay: Minimum inhibitory concentration required to reduce virus induced plaque formation in HEL cell culture of virus VZS (OKA) was measured; assay type: functional; outline: as §1
[16] = system: HEL; assay: Minimum inhibitory concentration required to reduce virus induced plaque formation in HEL cell culture of virus TK- VZV (07-1) was measured; assay type: functional; outline: as §1
[17] = system: E6SM; assay: Minimum inhibitory concentration required to reduce virus induced cytopathicity in embryonic skin muscle (E6SM) cell culture of virus HSV-2 (Lyons) was measured.; assay type: functional
[18] = system: HEL; assay: Minimum concentration required to reduce virus induced plaque formation in HEL cell culture of virus TK- VZV (YS-R) was measured; assay type: functional; outline: as §1
[19] = system: E6SM; assay: Minimum inhibitory concentration required to cause a microscopically detectable change in normal cell morphology; assay type: functional; outline: as §2
[20] = system: HEL; assay: Minimum inhibitory concentration required to reduce virus induced plaque formation in HEL cell culture of virus VZS (YS) was measured; assay type: functional; outline: as §1
[21] = system: E6SM; assay: Minimum inhibitory concentration required to reduce virus induced cytopathicity in embryonic skin muscle (E6SM) cell culture of virus HSV-2 (196) was measured; assay type: functional
[22] = system: E6SM; assay: minimum inhibitory concentration required to reduce virus induced cytopathicity in embryonic skin muscle (E6SM) cell culture of virus HSV-2 (Lyons) was measured.; assay type: functional
[23] = system: E6SM; assay: Minimum inhibitory concentration required to reduce virus induced cytopathicity in embryonic skin muscle (E6SM) cell culture of virus VV was measured
[24] = system: HEL; assay: Minimum inhibitory concentration required to reduce virus induced plaque formation in HEL cell culture of virus TK- VZV (YS-R) was measured; assay type: functional; outline: as §1
[25] = system: HEL; assay: as §3; assay type: functional

| SMILES | MIC [1] [µg/mL] | MIC [2] [µg/mL] | MIC [3] [µg/mL] | MIC [4] [µg/mL] | MIC [5] [µg/mL] | MIC [6] [µg/mL] | MIC [7] [µg/mL] | MIC [9] [µg/mL] | MIC [10] [µg/mL] | MIC [11] [µg/mL] | MIC [12] [µg/mL] | MIC [13] [µg/mL] | MIC [14] [µg/mL] | MIC [15] [µg/mL] | MIC [16] [µg/mL] | MIC [17] [µg/mL] | MIC [18] [µg/mL] | MIC [19] [µg/mL] | MIC [20] [µg/mL] | other results |
| --- | --- | --- | --- | --- | --- | --- | --- | --- | --- | --- | --- | --- | --- | --- | --- | --- | --- | --- | --- | --- |
| O=c1[nH]c(=O)n([C@H]2C[C@H](O)[C@@H](CO)O2)cc1-c1cc(-c2ccccc2)no1 | > 40 | > 40 | 73 (≈ 197 µM) | > 40 | > 40 | 25 (≈ 67.3 µM) | > 40 | > 40 | > 40 | 25 (≈ 67.3 µM) | > 40 | > 40 | > 200 | 38 (≈ 102 µM) | 61 (≈ 164 µM) | > 40 | > 100 | – | – | MIC [8]: > 40 µg/mL |
| O=c1[nH]c(=O)n([C@H]2C[C@H](O)[C@@H](CO)O2)cc1-c1cc(-c2ccc(Cl)cc2)no1 | > 40 | > 40 | > 40 | > 40 | > 40 | 7 (≈ 17.3 µM) | > 40 | > 40 | > 40 | 7 (≈ 17.3 µM) | > 40 | > 40 | > 200 | 9 (≈ 22.2 µM) | 22 (≈ 54.2 µM) | > 40 | 77 (≈ 190 µM) | > 40 | – | – |
| O=c1[nH]c(=O)n([C@H]2C[C@H](O)[C@@H](CO)O2)cc1-c1cc(Br)no1 | 2 (≈ 5.35 µM) | > 400 | – | > 200 | – | > 100 | 7 (≈ 18.7 µM) | > 400 | > 400 | > 100 | 2 (≈ 5.35 µM) | > 400 | > 50 | 0.09 (≈ 0.241 µM) | > 100 | – | > 100 | > 400 | 0.24 (≈ 0.641 µM) | MIC [21]: > 400 µg/mL; MIC [22]: > 400 µg/mL |
| O=c1[nH]c(=O)n([C@H]2C[C@H](O)[C@@H](CO)O2)cc1/C=C/Br [BRIVUDINE] | 0.07 (≈ 0.21 µM) | – | – | 10 (≈ 30 µM) | > 400 | 250 (≈ 750 µM) | 0.07 (≈ 0.21 µM) | 100 (≈ 300 µM) | > 400 | 250 (≈ 750 µM) | 0.07 (≈ 0.21 µM) | – | 200 (≈ 600 µM) | 0.003 (≈ 0.00901 µM) | 8 (≈ 24 µM) | > 400 | – | > 400 | 0.003 (≈ 0.00901 µM) | MIC [23]: 1 µg/mL (≈ 3 µM); MIC [24]: 0.4 µg/mL (≈ 1.2 µM); MIC [25]: > 400 µg/mL |

Source: ChEMBL document CHEMBL1125708, “Synthesis and antiviral activity of 5-heteroaryl-substituted 2'-deoxyuridines” (1991)
